In the array DNA melting data of Ke et al. (doi:10.1101/2024.01.08.574731):

How the values were obtained:
[1] = melting temperature; fluorescence melt of hairpins on a sequencing array, two-state fit, raised by 9.35 °C to match UV melts; conditions: sodium 0.088 M
Procedure, shortened: (§1)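 Folding enthalpy and melting temperature were estimated with bootstrapped two-state fits and combined across four replicates by inverse-variance weighting, with fitted temperatures raised by 9.35 °C to match UV melts. The data were Cy3 fluorescence of library hairpins, with annealed Cy3 and quencher oligos, on a sequenced MiSeq flow cell in 50 mM Na-HEPES pH 8.0, 25 mM NaCl, imaged in 2.5 °C steps up to 60 °C and normalised to pre-quench Cy3 and control constructs.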

[2] = folding enthalpy; higher = less favourable; fluorescence melt of hairpins on a sequencing array, two-state fit; conditions: sodium 0.088 M
Procedure, shortened: as §1

Row | Sequence | Tm [1] [°C] | folding enthalpy [2] [kcal/mol]
1 | GTAGTAACGAAAGTTTAC (((..(((....)))))) | 27.1 | -9.07
2 | GATCCAACAGTGGATC ((((((....)))))) | 47.1 | -32.1
3 | GCGATGCGAAAGCTGCGC (((..((....))..))) | 64.2 | -22.7
4 | GAGGGCGAAAGCCCCTC ((((((....))).))) | 57.1 | -9.57
5 | GTAAGTGGAAACGCTTAC (((((.(....).))))) | 45.4 | -27.6
6 | GACTATACGAAAGTAGTC (((..(((....)))))) | 34.1 | -24.4
7 | AAGCTGAAAAGCTT (((((....))))) | 49.3 | -21.1
8 | ACTATGAAAATAGT (((((....))))) | 32.2 | -11.8
9 | GGGAAACGAAAGTTGCCC (((.(((....))).))) | 56.6 | -43.9
10 | GACAAGCGAAAGCTGTC (((.(((....)))))) | 56 | -23.1
11 | GTCGGTGGAAACGTCGAC ((((..(....)..)))) | 45.3 | -19.7
12 | GTTGTAGGAAACTATAAC (((.(((....))).))) | 34 | -24.6
13 | GCCGTTCGAAAGAAAGGC (((.(((....))).))) | 59.3 | -28.8
14 | GGTGCAGGAAACTGTGCC ((..(((....)))..)) | 48.5 | -26.1
15 | GCCTGCGAAAGCATTGGC ((((((....)))..))) | 50.9 | -21.2
16 | GGAGGAGGAAACTCCCCC ((.((((....)))).)) | 41.8 | -17.6
17 | GCCACCGGAAACAGCGGC (((.(.(....).).))) | 32.5 | -16.9
18 | GTGCACGAAAGTGGACAC ((((((....)))..))) | 52.6 | -15.2
19 | CTGCTGAAAAGCAG (((((....))))) | 58.9 | -22.2
20 | GAACACCGAAAGGTTTC (((.(((....)))))) | 37.4 | -20.5
21 | GATCTTGGTAAGATC ((((((...)))))) | 43.2 | -29
22 | GCGTGCCGAAAGGCCCGC (((.(((....))).))) | 68.9 | -21.6
23 | GCACCGCGAAAGCAGTGC ((((.((....)).)))) | 65 | -25.6

Row | Sequence | Tm [1] [°C] | folding enthalpy [2] [kcal/mol]
24 | GCAAGTGAAAACTTGC ((((((....)))))) | 61.5 | -35.4
25 | GGCCAATCGAAAGATGCC (((..(((....)))))) | 42.9 | -23.9
26 | GATCGTCCCCACGATC ((((((....)))))) | 53.9 | -41.8
27 | GGTGGGCCGAAAGGCACC (((..(((....)))))) | 50.5 | -10.5
28 | GGGCTCGAAAGAGTCCC ((((((....))).))) | 63.1 | -26.1
29 | GCCTCGGGAAACCGAGAC (.(((((....))))).) | 46.2 | -15.8
30 | GCCGAGCGAAAGCTATGC ((..(((....)))..)) | 38.8 | -12.5
31 | GATCACGTAGGTGATC ((((((....)))))) | 63.9 | -39
32 | GATCGATGATCGATC ((((((...)))))) | 50.7 | -22.2
33 | GATCCTAGCTAGGATC ((((((....)))))) | 54.1 | -56.9
34 | GTGACCGGAAACGGTTGC (..((((....))))..) | 47.6 | -17.9
35 | GGTGGCGAAAGCCGCACC ((((((....)))..))) | 47.7 | -9.89
36 | GACTAGGGAAACCTAGCC (.(((((....))))).) | 38.4 | -19.7
37 | GTTCTCGAAAGAGTGAAC ((((((....)))..))) | 29.4 | -14.7
38 | GATCAATGGGTTGATC ((((((....)))))) | 48.3 | -35.5
39 | GGAACTGGAAACAATTCC ((((.((....)).)))) | 28.4 | -13.1
40 | GTGACGGGAAACCATCAC ((((.((....)).)))) | 42.1 | -32.6
41 | GTAGCCGGAAACAGCTAC (((((.(....).))))) | 43.4 | -22.2
42 | GCGGTAGGAAACTACTGC ((.((((....)))).)) | 52.2 | -34.8
43 | GCACAGCGAAAGCAGCGC ((.(.((....)).).)) | 53.6 | -19.4
44 | GCGGTCGAAAGACTCCGC ((((((....)))..))) | 50.7 | -25.4
45 | GTATTAGGAAACTAGTAC (((.(((....))).))) | 29 | -16.2
46 | GTAGAGCGAAAGCTGTAC (((.(((....))).))) | 50.9 | -25.2

Row | Sequence | Tm [1] [°C] | folding enthalpy [2] [kcal/mol]
47 | GATGACGGAAACGTTGTC ((..(((....)))..)) | 36.1 | -28.5
48 | GATCGACGGTTCGATC ((((((....)))))) | 50.7 | -39.6
49 | GTCCGCTCGAAAGAGGAC (((..(((....)))))) | 47.4 | -29
50 | GATCACGAAAGTGTGATC ((((((....)))..))) | 47.9 | -27
51 | GTAAATGCGAAAGCATAC (((..(((....)))))) | 29.3 | -10.9
52 | GATCGCAATGCGATC ((((((...)))))) | 68.5 | -33
53 | GCATATGGAAACATACGC ((.((((....)))).)) | 35.4 | -26.3
54 | GAGGGGCGAAAGCCCTC (((.(((....)))))) | 55.5 | -10.1
55 | GGACATGGAAACATATCC (((.(((....))).))) | 30.5 | -21.6
56 | GAGTAGCGAAAGCTGCTC (((.(((....))).))) | 60.1 | -36.6
57 | GTCCATGGAAACATGGAC (((((((....))))))) | 63.6 | -41.8
58 | GTCCCAGGAAACCGGGAC (((((.(....).))))) | 53.2 | -34.8
59 | TGAAGGAAACTTCA (((((....))))) | 31.8 | -13.9
60 | GCCAACGAAAGTTTCGGC ((((((....)))..))) | 39 | -18.4
61 | GGGGCTTCGAAAGAACCC (((..(((....)))))) | 49.1 | -20.4
62 | GCACCGGGAAACCGATGC (((.(((....))).))) | 50.6 | -25.2
63 | GGCATCGGAAACGGTGCC ((((.((....)).)))) | 60.5 | -29.8
64 | GTCCTAGGAAACCAGGAC (((((.(....).))))) | 45.3 | -28.6
65 | GTGTAGAAATACAC (((((....))))) | 41.6 | -21.8
66 | GATCCCGTAGGGGATC ((((((....)))))) | 62.9 | -23.4
67 | GACGGCGAAAGCCAAGTC ((((((....)))..))) | 49 | -18.5
68 | GCACGAGGAAACTCATGC (((.(((....))).))) | 41.2 | -28.8
69 | GATCATCCTCATGATC ((((((....)))))) | 45.7 | -33.4
